The record followed here is ChEMBL document CHEMBL3272308, “Pharmacological effects of introducing a double bond into a binding site of oxytocin. Analogues with L-3,4-dehydroproline in position 7” (1977).

The species named for assay [1] is Rattus norvegicus. Description: Antidiuretic activity in rat. The format is functional, Urine.
The next assay is filed under the species Gallus gallus. Description: Vasodepressor activity in fowl. The format is functional.
The species entered for assay [2] is Rattus norvegicus. Description: Pressor activity in rat. The format is functional.
The species entered for assay [3] is Rattus norvegicus. Description: Activity at uterotonic receptor in rat uterus assessed as uterotonic activity. The format is tissue-based. In a few lines: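 Isolated female rat uterine horn in the bathing fluid used for the oxytocic assay. Isometric contractions were recorded at a baseline tension of 1 g. Cumulative dose-response curves (van Rossum) were built by raising doses geometrically until a maximal response, alternating oxytocin and analogue on the same horn with return to baseline between runs. pD2 is the negative log of the concentration giving 50% of maximum.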

The species entered for assay [4] is Rattus norvegicus. Description: Ratio of oxytocin to compound for antidiuretic activity in rat. The format is functional, Urine.

*1 amine or outer side, *2 acyl side, *3 side chain or, on linkers, in order; H or OH if unused. Where a SMILES comes first, the peptide text is derived from it. Bridges are numbered along the chain shown (N, C = ends). [ ]: non-standard residue; d: D form. X1 = O=C([C@H](O)CS[*:2])[*:1]; ΔPro = O=C(O)[C@@H]1C=CCN1

Regarding `CC[C@H](C)[C@@H]1NC(=O)[C@H](Cc2ccc(O)cc2)NC(=O)CCSSC[C@@H](C(=O)N2CCC[C@H]2C(=O)N[C@@H](CC(C)C)C(=O)NCC(N)=O)NC(=O)[C@H](CC(N)=O)NC(=O)[C@H](CCC(N)=O)NC1=O` [DEMOXYTOCIN], the Activity in the assay filed under Rattus norvegicus [1] worked out at 19 U/mg; in the assay listed under Gallus gallus, 975 U/mg; in the assay filed under Rattus norvegicus [2] it was 1.44 U/mg.

On to `CC[C@H](C)[C@@H]1NC(=O)[C@H](Cc2ccc(O)cc2)NC(=O)CCSSC[C@@H](C(=O)N2CC=C[C@H]2C(=O)N[C@@H](CC(C)C)C(=O)NCC(N)=O)NC(=O)[C@H](CC(N)=O)NC(=O)[C@H](CCC(N)=O)NC1=O`, for which the Activity is 23.3 U/mg in the assay listed under Rattus norvegicus [1], 1008 U/mg in the assay listed under Gallus gallus and 1070 U/mg in the assay filed under Rattus norvegicus [3].

Consider `CC[C@H](C)[C@@H]1NC(=O)[C@H](Cc2ccc(O)cc2)NC(=O)[C@H](O)CSSC[C@@H](C(=O)N2CC=C[C@H]2C(=O)N[C@@H](CC(C)C)C(=O)NCC(N)=O)NC(=O)[C@H](CC(N)=O)NC(=O)[C@H](CCC(N)=O)NC1=O` (YIQNC[ΔPro]LG-NH2; linker N-5 via X1), for which the Activity is 76.7 U/mg in the assay filed under Rattus norvegicus [1], 1295 U/mg in the assay filed under Gallus gallus and 880 U/mg in the assay filed under Rattus norvegicus [3].

On to `CC[C@H](C)[C@@H]1NC(=O)[C@H](Cc2ccc(O)cc2)NC(=O)[C@@H](N)CSSC[C@@H](C(=O)N2CCC[C@H]2C(=O)N[C@@H](CC(C)C)C(=O)NCC(N)=O)NC(=O)[C@H](CC(N)=O)NC(=O)[C@H](CCC(N)=O)NC1=O` [OXYTOCIN], for which the Activity in the assay listed under Rattus norvegicus [1] was found to be 2.7 U/mg; in the assay listed under Gallus gallus it was 507 U/mg; in the assay listed under Rattus norvegicus [2] it was 3.1 U/mg; in the assay listed under Rattus norvegicus [3], 546 U/mg.

For `CC[C@H](C)[C@@H]1NC(=O)[C@H](Cc2ccc(O)cc2)NC(=O)[C@H](O)CSSC[C@@H](C(=O)N2CCC[C@H]2C(=O)N[C@@H](CC(C)C)C(=O)NCC(N)=O)NC(=O)[C@H](CC(N)=O)NC(=O)[C@H](CCC(N)=O)NC1=O` (YIQNCPLG-NH2; linker N-5 via X1), the Activity in the assay filed under Rattus norvegicus [1] was 16.6 U/mg; in the assay filed under Gallus gallus it was 1778 U/mg; in the assay filed under Rattus norvegicus [2], 14.7 U/mg; in the assay filed under Rattus norvegicus [3], 1280 U/mg.

On to `CC[C@H](C)[C@@H]1NC(=O)[C@H](Cc2ccc(O)cc2)NC(=O)[C@@H](N)CSSC[C@@H](C(=O)N2CC=C[C@H]2C(=O)N[C@@H](CC(C)C)C(=O)NCC(N)=O)NC(=O)[C@H](CC(N)=O)NC(=O)[C@H](CCC(N)=O)NC1=O`, for which the Activity in the assay listed under Rattus norvegicus [1] is 5.9 U/mg; in the assay listed under Gallus gallus it was 548 U/mg; in the assay filed under Rattus norvegicus [3], 1070 U/mg. Also, in the assay listed under Rattus norvegicus [4], the Ratio stood at 2.

Regarding `CC[C@H](C)[C@@H]1NC(=O)[C@H](Cc2ccc(O)cc2)NC(=O)CCSSC[C@H](C(=O)N2CCC[C@H]2C(=O)N[C@@H](CC(C)C)C(=O)NCC(N)=O)NC(=O)[C@H](CC(N)=O)NC(=O)[C@H](CCC(N)=O)NC1=O`, the Activity in the assay listed under Rattus norvegicus [3] is 803 U/mg.
